High-throughput results as filed in PubChem.
An excerpt weighted towards active compounds, which were near 1.6% of everything screened.
NOD2 RIPK2 PPI = blocks binding of human NOD2 to RIPK2; inhibition, % at 4.98 µM; AID 624267; O43353; CHO BLA complementation NOD2-RIPK2, CCF4 ratio; 360,000 tested, 0.38% active; in the data active = inhibition above about 21%
Dynein transport = dynein cargo transport inhibition. 3617.4 mouse cells, GR-EGFP nuclear translocation imaging; test concentration mostly 20 µM; stimulated with dexamethasone, 1 µM; stronger effect = lower value. z-score, hits read low. 220,000 tested, 0.47% active;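 active = plate z-score of nuclear minus cytoplasmic receptor signal below a set negative limit, without overly bright fluorescence or cell loss, cut at about -3.5 in these data, passing the limit was not always enough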;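 also: z-score of nuclear minus cytoplasmic ring GR-EGFP intensity difference per well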
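Buffer or medium: tetracycline-free induction medium containing charcoal-stripped FBS / Reagent: dexamethasone agonist, 1.0 µM final, for 30 min / Technique: automated 10x imaging of fixed Hoechst-stained cells / Times: induction 48 h, compound 1 h, agonist 30 min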
TLR9-MyD88 inh = inhibitors of human TLR9-MyD88 binding; Q9NR96+Q99836; CHO BLA complementation TLR9-MyD88, CCF4 FRET ratio; inhibition, % at 4.98 µM; 340,000 tested, 0.21% active;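 active = inhibition above the mean over all tested compounds plus 3 SD, cut at about 21% in these data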
TLR4 MyD88 comp = TLR4-MyD88 interaction inhibition in cells. inhibition, % at 8.4 µM. HeLa CL3-4 TLR4/MyD88 BLA complementation, FRET ratio. O00206+Q99836. 200,000 tested, 0.18% active. AID 861; in the data active = inhibition above about 25%
ABHD5 PLIN5 PPI = ABHD5-PLIN5 protein interaction inhibition. Split G. princeps luciferase complementation, luminescence, 4 h. inhibition, % at 4 µM. 360,000 tested, 0.78% active. Q00G26+Q8WTS1. AID 602281;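 active = inhibition above the mean inhibition across every tested compound plus 3 SD, cut at about 22% in these data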
Target sequence (Q00G26 whole entry, looked up): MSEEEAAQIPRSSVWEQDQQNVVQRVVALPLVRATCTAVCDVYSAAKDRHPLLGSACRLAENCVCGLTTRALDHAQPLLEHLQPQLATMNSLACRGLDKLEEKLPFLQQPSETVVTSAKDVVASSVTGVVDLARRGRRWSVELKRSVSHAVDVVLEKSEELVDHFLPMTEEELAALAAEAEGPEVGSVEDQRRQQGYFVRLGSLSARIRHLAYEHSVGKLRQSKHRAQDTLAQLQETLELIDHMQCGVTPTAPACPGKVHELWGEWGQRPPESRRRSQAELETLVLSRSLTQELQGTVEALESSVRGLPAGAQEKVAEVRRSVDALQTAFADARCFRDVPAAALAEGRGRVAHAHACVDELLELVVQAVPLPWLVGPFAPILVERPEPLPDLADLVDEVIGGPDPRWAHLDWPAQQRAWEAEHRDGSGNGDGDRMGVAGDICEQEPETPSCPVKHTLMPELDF
Target sequence (Q8WTS1 whole entry, looked up): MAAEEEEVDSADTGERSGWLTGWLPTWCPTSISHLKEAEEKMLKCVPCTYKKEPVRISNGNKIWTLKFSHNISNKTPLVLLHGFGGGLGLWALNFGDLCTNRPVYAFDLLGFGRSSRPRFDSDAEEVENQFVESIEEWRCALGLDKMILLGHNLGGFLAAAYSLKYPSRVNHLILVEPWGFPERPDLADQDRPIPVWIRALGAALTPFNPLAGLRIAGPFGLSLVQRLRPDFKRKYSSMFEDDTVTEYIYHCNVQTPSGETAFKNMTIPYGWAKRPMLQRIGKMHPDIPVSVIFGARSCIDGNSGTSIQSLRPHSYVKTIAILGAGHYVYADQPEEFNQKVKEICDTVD
Beta2AR agonist = activates human beta-2 adrenergic receptor causing internalization. Am2.2-beta2AR cells, FAP receptor internalization, flow cytometry. P07550. 340,000 tested, 0.43% active. response, % (test concentration not listed);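 active = response above a set limit, near 3 SD of response in nonfluorescent compounds, cut at about 42% in these data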
Dynein inh conf = dynein cargo transport inhibition, confirmation; shares compounds with Dynein transport; 3617.4 GR-EGFP nuclear translocation imaging, dexamethasone-induced; calls only at 20 µM; 1,000 tested, 69% active; AID 463116;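 active = inhibition of receptor movement into the nucleus at or above a set limit in both runs, with normal cell brightness and cell count; inconclusive = limit reached in only one run, brightness and count normal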;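 also: dexamethasone at 1 µM final in well for 30 min; nuclear minus cytoplasmic GR-EGFP mean intensity difference in channel 2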
Beta2AR ag CP1 = activates human beta-2 adrenergic receptor. shares compounds with Beta2AR agonist. Am2.2-beta2AR cells, FAP surface receptor, flow cytometry; stronger effect = lower value. percent response (surface receptor), % at 10 µM. 1,100 tested, 25% active;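 active = surface receptor percent response at or below 58%, roughly 3 SD from nonfluorescent compounds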
B2AR FAP counter = flagged in Am2.2 fluorescence counterscreen for beta-2AR agonists. shares compounds with Beta2AR agonist. Am2.2 cells, FAP fluorogen flow cytometry; stronger effect = lower value. calls only at 10 µM. 1,100 tested, under 10 active. AID 588765;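 active = percent response below a set limit in fluorescence channel 1 and below 50% in channel 8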
TLR9-MyD88 cf = confirmation of human TLR9-MyD88 binding inhibitors | 680 tested, 51% active | inhibition, % at 4.98 µM | AID 540250 | shares compounds with TLR9-MyD88 inh | CHO TLR9/MyD88 BLA complementation, CCF4 FRET ratio;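 active = mean inhibition across three repeats above about 21% taken from the earlier screen, limit read from the data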;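 also: blue over green emission ratio reports constitutive TLR9 MyD88 association via BLA complementation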
BLA counter = beta-lactamase reporter inhibition, counter-screen artifact. shares compounds with TLR9-MyD88 inh. CHO-BLA cells, CCF4 FRET ratio, BLA reporter. inhibition, % at 4.98 µM. 680 tested, 7% active;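 active = mean inhibition above a 50% cutoff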;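 also: counterscreen of TLR9-MyD88 hits on CMV-driven BLA in CHO-K1 cells; higher means less blue over green ratio so more BLA blockade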
TLR9 CHO cytotox = counter-screen for TLR9-MyD88 inhibitors: cytotoxicity in CHO cells | shares compounds with TLR9-MyD88 inh | luminescence | inhibition, % at 4.98 µM | 680 tested, 39% active; in the data active = inhibition above about 11%
Of the large screens only hits and unclear results are named; the others gave an inactive call (follow-up assays come after a bar, where shown).

CCOC(=O)C1(C)CCCN(C(=O)c2ccc(C)c(F)c2)C1 (configuration not stated)	none (no result: Dynein transport, TLR9-MyD88 inh, TLR4 MyD88 comp, Beta2AR agonist)
O=C(Nc1ccc(N2CCCC2)cc1)c1cc(Cl)ccc1Cl	Beta2AR agonist 73 (no result: Dynein transport, TLR4 MyD88 comp) | Beta2AR ag CP1 inactive | B2AR FAP counter inactive
CCC1=C2CC[C@H]3C(=O)N(c4ccccc4)C(=O)[C@H]3[C@H]2[C@@]2(C)C(=NCc3ccccc3)OC(=O)N2C1=O	Dynein transport -4.2 (no result: TLR4 MyD88 comp) | Dynein inh conf active
O=C(CN1C(=O)NC2(CCCC2)C1=O)OCc1cccc(Br)c1	none (no result: Dynein transport, TLR4 MyD88 comp)
COc1ccc(/C=C/C(=O)O)cc1S(=O)(=O)NCc1ccco1	none (no result: TLR4 MyD88 comp)
CCCCCCCCN1C(=O)[C@H](CC(=O)N2CCN(C(=O)c3ccco3)CC2)C[C@@]2(C(=O)OCC)CCCC=C12	none (no result: Dynein transport, TLR9-MyD88 inh, TLR4 MyD88 comp, Beta2AR agonist)
Cc1nnnn1/C(=C\c1ccccc1)C(=O)OCC(=O)NC(C)(C)C	none
CCOC(=O)N1CCN(C(=O)CN(C)S(=O)(=O)c2ccc(Cl)cc2)CC1	Beta2AR agonist 82 (no result: Dynein transport, TLR4 MyD88 comp) | Beta2AR ag CP1 15 | B2AR FAP counter inactive
Cc1ccc(-c2cc(NC(=O)CCl)n(-c3ccccc3)n2)cc1	none
CN(CC(=O)N1CCN(c2ccccn2)CC1)S(=O)(=O)c1ccc(Br)cc1	Beta2AR agonist 107 | Beta2AR ag CP1 27 | B2AR FAP counter inactive
COc1ccc(-c2nn(-c3ccccc3)cc2C(=O)Nc2nccs2)cc1	Beta2AR agonist 43 | Beta2AR ag CP1 inactive | B2AR FAP counter inactive
CCn1ccc(C(=O)Nc2ncc(C)s2)n1	none (no result: Dynein transport, TLR4 MyD88 comp)
O=S(=O)(c1ccc2c(c1)CCCC2)N1CCNCC1	none (no result: Dynein transport, TLR4 MyD88 comp)
COc1ccc(OC)c(S(=O)(=O)Nc2cccc3c(O)cccc23)c1	none (no result: Dynein transport, TLR9-MyD88 inh, TLR4 MyD88 comp)
Cc1ccc(C(C[N+](=O)[O-])n2nc(C)cc2C)cc1 (configuration not stated)	Dynein transport -5.3 | Dynein inh conf inactive
C=CCn1c(CCNC(=O)c2cccs2)nnc1SCC(=O)Nc1cccc(Cl)c1C	Beta2AR agonist 60 | Beta2AR ag CP1 inactive | B2AR FAP counter inactive
Cc1ccc(OCC(=O)Nc2cccc(S(=O)(=O)NC3=NCCCCC3)c2)cc1C	none (no result: Dynein transport, TLR4 MyD88 comp)
COc1cc(NC(=O)Cn2ncc(Cl)c(Cl)c2=O)c(C)cc1[N+](=O)[O-]	Dynein transport -3.8, TLR9-MyD88 inh 21 | Dynein inh conf active | TLR9-MyD88 cf 23 | BLA counter inactive | TLR9 CHO cytotox 98
CN(c1cccc2cccnc12)S(=O)(=O)c1ccccc1	none (no result: Dynein transport, TLR4 MyD88 comp) | Beta2AR ag CP1 inactive | B2AR FAP counter inactive
CSC[C@H]1CN(Cc2ccccc2)C(=O)[C@@H]1CC(=O)Nc1ccc(Br)cc1	none (no result: Dynein transport, TLR4 MyD88 comp, Beta2AR agonist)
Cc1ccc(C)c(S(=O)(=O)N2CCCC2CNC(=O)C(=O)NCC2CCCO2)c1 (configuration not stated)	none (no result: Dynein transport, TLR4 MyD88 comp)
CCN(CC)c1nc(SCCOC(=O)Nc2ccccc2)nc(N(CC)CC)n1	Beta2AR agonist 44 | Beta2AR ag CP1 inactive | B2AR FAP counter inactive
COc1cccc(C2CC(C(F)(F)F)n3nc(C(=O)NCc4cccnc4)cc3N2)c1 (configuration not stated)	Dynein transport -3.6 | Dynein inh conf inactive
CC(COc1ccccc1)NC(C)C(O)c1ccc(O)cc1 (configuration not stated)	none | Beta2AR ag CP1 inactive | B2AR FAP counter inactive
O=C(CCl)Nc1cc(-c2ccccc2)nn1-c1ccccc1	Dynein transport -4.8 | Dynein inh conf active
COc1ccc(OC)c(S(=O)(=O)Nc2ccc(O)c3ccccc23)c1	Dynein transport -4.2, Beta2AR agonist 52 | Dynein inh conf inactive | Beta2AR ag CP1 inactive | B2AR FAP counter inactive
CN(C)CCCN(C(=O)c1ccc([N+](=O)[O-])s1)c1nc2cc3c(cc2s1)OCCO3	Beta2AR agonist 42 (no result: Dynein transport, TLR4 MyD88 comp) | Beta2AR ag CP1 inactive | B2AR FAP counter inactive
Cc1sc(NC(=O)c2sc3nc4c(C)cccc4cc3c2N)c(C#N)c1C	none | Dynein inh conf active
CCOc1ccc(C(=O)C(CCC(CN(C)C)C(=O)c2ccc(OCC)cc2)CN(C)C)cc1 (configuration not stated)	NOD2 RIPK2 PPI 40, Dynein transport -4.1, ABHD5 PLIN5 PPI 49, Beta2AR agonist 110 | Dynein inh conf inactive | Beta2AR ag CP1 inactive | B2AR FAP counter inactive
Cc1cccc2sc(NC(=O)CN(C)S(=O)(=O)c3ccc(Br)s3)nc12	Beta2AR agonist 51 | Beta2AR ag CP1 inactive | B2AR FAP counter inactive
CCN1CCN(Cc2ccc(NC(=O)c3ccc(C)c(NC(=O)c4ccno4)c3)cc2C(F)(F)F)CC1	none (no result: TLR4 MyD88 comp)
COc1cccc(C2CC(C(F)(F)F)n3nc(C(=O)Nc4c(C)n(C)n(-c5ccccc5)c4=O)cc3N2)c1 (configuration not stated)	none
CNc1ccc(-c2cccc(C#N)c2)cn1	none (no result: Dynein transport, TLR9-MyD88 inh, TLR4 MyD88 comp, Beta2AR agonist)
CC(CC(=O)N1CCN(C(=O)c2ccccc2)CC1)c1ccccc1 (configuration not stated)	none (no result: Dynein transport, TLR4 MyD88 comp)
